# From PubChem
# CHOP inh: CHOP inhibition in unfolded protein response; CHO-K1 CHOP-promoter luciferase, tunicamycin-induced, 15-18 h; inhibition, % at 10 µM; 220,000 tested, 3.8% active;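 active = compounds that reduced the stress-induced luciferase reporter signal by more than about 70% of percent inhibition, limit read from the data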;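 also: 0% = tunicamycin plus vehicle and 100% = wells without tunicamycin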
# UPR CHOP act: activators of apoptotic arm of unfolded protein response (CHOP) | CHO-CHOP luciferase reporter, UPR activation, luminescence; percent of tunicamycin response over DMSO baseline | activation, % at 10 µM | 330,000 tested, 0.34% active | AID 449763;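 active = at 10 µM dose, activation of 40% or more, normalized to positive control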;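 also: 100% = tunicamycin at 10 µg/mL and 0% = DMSO alone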
#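 Test system: CHO-CHOP cells, stable luciferase reporter of PERK-eIF2a-CHOP signalling | Quantity: 500 CHO-CHOP cells per well | Buffer or medium: F12 plus 10% serum | Compound dosing: 10 µM single point, 0.5% DMSO | Schedule: 6 h compound treatment, 37 °C | Signal: Luciferase luminescence | Control set: Tunicamycin high control, DMSO low control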
# UPR XBP1 act: activators of adaptive arm of unfolded protein response (XBP1). activation, % at 20 µM. 330,000 tested, 0.33% active. CHO-XBP1 luciferase reporter, IRE1-XBP1 UPR activation, luminescence; percent of tunicamycin response, DMSO as zero. AID 463104;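 active = versus positive control, 20 µM dose yields 30% or more activation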;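 also: 100% = tunicamycin at 10 µg/mL and 0% = DMSO only wells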
#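 Test system: CHO-XBP1 luciferase reporter cells | Buffer or medium: Serum-containing F12 medium, 10% FBS | Schedule: 6 h compound exposure at 37 °C, 5% CO2 | Detection: Steady-Glo luciferase glow luminescence, 10 min after reagent addition | Read-out basis: Activation, % of tunicamycin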
# Lmaj promast: reduces viability of Leishmania major promastigotes | inhibition, % at 10 µM | resazurin fluorescence viability | 200,000 tested, 9% active; in the data active = inhibition above about 50%;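 also: promastigotes grown with compound for 44 hours at 28 °C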
# T cruzi repl: blocks replication of Trypanosoma cruzi | T. cruzi beta-gal in NIH3T3, luminescence, 90 h | inhibition, % (no concentration beside the values) | 300,000 tested, 1.4% active;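 active = mean inhibition across valid replicates above about 55%, limit read from the data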;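 also: signal also drops with host cell toxicity which is not excluded here; 0% = plate median of DMSO wells and 100% = zero luminescence signal; higher percent means less beta-gal luminescence so fewer parasites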
#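 Material: NIH/3T3 host cells with β-galactosidase reporter T. cruzi; Input: 5,000 host fibroblasts per well; Medium: DMEM, 2% fetal bovine serum; Compound: 50 nL DMSO compound solution per well; Schedule: 3 h host attachment, then at least 90 h co-culture; Detection: luminescent β-galactosidase signal after 60 min lysis.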
# Dynein cargo inh: dynein cargo transport inhibition. 3617.4 mouse cells, GR-EGFP nuclear translocation imaging; test concentration mostly 20 µM; stimulated with dexamethasone, 1 µM; stronger effect = lower value. z-score, hits read low. 220,000 tested, 0.47% active. AID 1381;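 active = plate z-score of nuclear minus cytoplasmic receptor signal below a set negative limit, without overly bright fluorescence or cell loss, cut at about -3.5 in these data, passing the limit was not always enough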;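 also: z-score of nuclear minus cytoplasmic ring GR-EGFP intensity difference per well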
#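 Also added: dexamethasone, 1.0 µM final. Medium: tet-free, stripped-serum medium. Detection: fixed, Hoechst-stained cells imaged at 10x for EGFP. Read-out: nuclear-to-cytoplasmic GR-EGFP distribution per well. Times: induction 48 h, compound 1 h, agonist 30 min.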
# * = called active by the depositor; x = not tested or not shown. The entries come from a sample that favours hits as a whole.
SMILES,CHOP inh,UPR CHOP act,UPR XBP1 act,Lmaj promast,T cruzi repl,Dynein cargo inh
COc1ccc(C(=O)Nc2nnc(-c3cccs3)s2)cc1,70*,-6,-6,-2,11,0.85
COc1ccc(N(C(=O)c2snc(C(N)=O)c2N)C(C(=O)NC2CCCC2)c2cccs2)cc1OC (configuration not stated),x,1,2,x,8,x
O=C(CC12CC3CC(CC(C3)C1)C2)N/N=C/c1ccc([N+](=O)[O-])o1,-57,3,-2,99*,55*,0.16
COC(C(=O)Nc1ccnn1C1CCN(Cc2ccc(C)s2)CC1)c1ccccc1 (configuration not stated),x,2,-4,x,7,x
COc1ccc(O)c(C(=O)CC(=O)c2ccccc2C)c1,104*,4,4,92*,-2,1.5
Cc1cc(-n2cccn2)ccc1CN1CCN(C2CCCC2)C(CCO)C1 (configuration not stated),-3,-1,0,64*,30,-0.14
CN(C)c1ccc(C(C(=O)NC(C)(C)C)N(C(=O)c2csnn2)C2CC2)cc1 (configuration not stated),11,-2,3,53*,10,-0.43
CSc1ccc(C(=O)N2CCC(CCC(=O)NC3CC3)CC2)cc1,x,3,-7,x,-12,x
O=C(CCCOC(=O)c1ccc(O)cc1O)c1ccc(Br)cc1,x,4,5,x,x,x
COc1cc(C(=O)Nc2ccc(C)cn2)ccc1OCC(=O)N1CCOCC1,x,-2,-1,x,x,x
CCOC(=O)N1CC=C2C(C#N)=C(N)C(C#N)(C#N)[C@H](c3ccccc3OCC)[C@H]2C1,74*,7,0,11,-7,-0.84
COc1ccc(-n2nnnc2SCC(=O)Nc2ccccc2F)cc1,x,1,-1,x,0,x
CCc1cccc(C)c1NC(=S)N(CCCN1CCOCC1)Cc1cccnc1,9,0,1,12,-7,-1.2
CCOC(=O)c1oc2ccccc2c1CN1CCN(C)CC1,8,0,-2,-2,18,0.64
Cc1cc(C)cc(N(CCC(=O)Nc2nnc(C)s2)S(=O)(=O)c2ccc(Cl)cc2)c1,52,-1,-1,93*,0,0.2
N#Cc1c(C(F)(F)F)cc(-c2ccccc2)nc1SCC(=O)Nc1sc2c(c1C#N)CCC2,74*,7,2,-7,-3,-0.18
CCCn1c(SCC(=O)c2c(C)[nH]c(C)c2C(=O)OCC)nc2ccccc21,15,0,-3,64*,1,1.7
CCC1=C(OC(=O)c2ccccc2)C(C)(C)C(c2ccccc2)OC1=O (configuration not stated),93*,0,0,0,-4,0.96
O=C(Nc1cccc(Cl)c1)N(CCN1CCOCC1)Cc1ccccc1F,29,0,-1,1,12,0.028
CCN1C(=O)C(=O)N(CC(=O)N2CCC(C)Sc3ccccc32)C1=O (configuration not stated),x,-3,3,x,x,x
Cc1sc2ncnc(NCC3COc4ccccc4O3)c2c1C (configuration not stated),76*,x,x,43,0,-0.21
CCCCc1nnc(NC(=O)c2ccccc2OCc2c(C)noc2C)s1,x,0,1,x,1,x
COC(=O)c1ccc(COc2cc(O)c3c(c2)OC(C)(C)CC3=O)cc1,49,1,7,3,25,-0.3
Cc1ccc(C(=O)N/N=C\c2ccc([N+](=O)[O-])o2)cn1,2,1,-1,x,58*,0.75
Cc1cc(Br)c(NC(=O)CN2CCCC2)c(Br)c1,x,1,-4,x,-3,x
COc1ccc(S(=O)(=O)N2CCOCC2)cc1NC(=O)Cc1coc2cc(C)c(C)cc12,x,0,-1,x,18,x
NC(N)=N/N=C/c1ccc2cccc(OCc3ccccc3)c2n1,2,-1,5,x,57*,4.8
CC(C)c1onc(C(=O)N2CCN(C(c3ccccc3)c3ccccc3)CC2)c1[N+](=O)[O-],-9,1,-3,22,57*,1.5
